Laboratory results published in ChEMBL document CHEMBL1817582, “Optimization of the in vitro cardiac safety of hydroxamate-based histone deacetylase inhibitors” (J Med Chem, 2011).
One block for each compound: values may come before it.

What was measured:
[1] = Dissociation constant, pKa of the compound; type: physicochemical
[2] = tested on: Canis familiaris; test: Plasma concentration in dog at 150 mg/kg, po administered as single dose; type: ADME, organism-based, Canis lupus familiaris; design: dose 150 mg/kg, route oral; conditions: in vivo
[3] = tested on: Homo sapiens; test: Plasma concentration in human at 800 mg, po administered as single dose; conditions: in vivo
[4] = Clearance in Sprague-Dawley rat at 5 mg/kg, iv; type: ADME, organism-based; design: dose 5 mg/kg, route intravenous; conditions: in vivo
Procedure, shortened: (§1)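 Pharmacokinetics in naive Sprague-Dawley rats and in HCT116 tumor-bearing nude mice after single iv or oral dosing. Parameters reported as means: AUC, clearance, Vss, half-life, Cmax and oral bioavailability (F%).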

[5] = AUC in nude mouse xenografted with human HCT116 cells at 5 mg/kg, iv; type: ADME, organism-based, HCT-116; design: dose 5 mg/kg, route intravenous; conditions: in vivo; procedure, shortened: as §1
[6] = Oral bioavailability in nude mouse xenografted with human HCT116 cells at 20 mg/kg; type: ADME, organism-based, HCT-116; conditions: in vivo; procedure, shortened: as §1
[7] = Clearance in nude mouse xenografted with human HCT116 cells at 5 mg/kg, iv; type: ADME, organism-based, HCT-116; design: dose 5 mg/kg, route intravenous; conditions: in vivo; procedure, shortened: as §1
[8] = Volume of distribution at steady state in Sprague-Dawley rat at 5 mg/kg, iv; type: ADME, organism-based; design: dose 5 mg/kg, route intravenous; conditions: in vivo, read-out: Vdss; procedure, shortened: as §1
[9] = Metabolic stability in plasma of nude mouse xenografted with human HCT116 cells assessed as compound remaining after 3 hrs; type: ADME, cell-free, HCT-116; conditions: read-out: Stability
Procedure, shortened: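 Compound incubated in mouse plasma for three hours; percentage of compound remaining measured.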

[10] = tested on: Rattus norvegicus; test: AUC in Sprague-Dawley rat at 5 mg/kg, iv; type: ADME, organism-based, Plasma; design: dose 5 mg/kg, route intravenous; conditions: in vivo; procedure, shortened: as §1
[11] = Half life in nude mouse xenografted with human HCT116 cells at 5 mg/kg, iv; type: ADME, organism-based, HCT-116; design: dose 5 mg/kg, route intravenous; conditions: in vivo; procedure, shortened: as §1
[12] = Cmax in Sprague-Dawley rat at 10 mg/kg, po; type: ADME, organism-based; design: dose 10 mg/kg, route oral; conditions: in vivo; procedure, shortened: as §1
[13] = tested on: Rattus norvegicus; test: Oral bioavailability in Sprague-Dawley rat at 10 mg/kg; type: ADME, organism-based; conditions: in vivo; procedure, shortened: as §1
[14] = Cmax in nude mouse xenografted with human HCT116 cells at 20 mg/kg, po; type: ADME, organism-based, HCT-116; design: dose 20 mg/kg, route oral; conditions: in vivo; procedure, shortened: as §1
[15] = tested on: Rattus norvegicus; test: AUC in Sprague-Dawley rat at 10 mg/kg, po; type: ADME, organism-based, Plasma; design: dose 10 mg/kg, route oral; conditions: in vivo; procedure, shortened: as §1
[16] = AUC in nude mouse xenografted with human HCT116 cells at 20 mg/kg, po; type: ADME, organism-based, HCT-116; design: dose 20 mg/kg, route oral; conditions: in vivo; procedure, shortened: as §1
[17] = Half life in Sprague-Dawley rat at 5 mg/kg, iv; type: ADME, organism-based; design: dose 5 mg/kg, route intravenous; conditions: in vivo; procedure, shortened: as §1
[18] = Volume of distribution at steady state in nude mouse xenografted with human HCT116 cells at 5 mg/kg, iv; type: ADME, organism-based, HCT-116; design: dose 5 mg/kg, route intravenous; conditions: in vivo, read-out: Vdss; procedure, shortened: as §1
[19] = Solubility of compound at pH 6.8; type: physicochemical; conditions: buffer
[20] = AUC in Sprague-Dawley rat at 2 mg/kg, iv; type: ADME, organism-based; design: dose 2 mg/kg, route intravenous; conditions: plasma; procedure, shortened: as §1
[21] = Volume of distribution at steady state in Sprague-Dawley rat at 2 mg/kg, iv; type: ADME, organism-based; design: dose 2 mg/kg, route intravenous; conditions: in vivo, read-out: Vdss; procedure, shortened: as §1
[22] = Half life in Sprague-Dawley rat at 2 mg/kg, iv; type: ADME, organism-based; design: dose 2 mg/kg, route intravenous; conditions: in vivo; procedure, shortened: as §1
[23] = Clearance in Sprague-Dawley rat at 2 mg/kg, iv; type: ADME, organism-based; design: dose 2 mg/kg, route intravenous; conditions: in vivo; procedure, shortened: as §1

pKa [1]: 7.65
SMILES: O=C(/C=C/c1ccc(CNCCc2c[nH]c3ccccc23)cc1)NO

pKa [1]: 7.5
SMILES: O=C(/C=C/c1ccc(CN(CCO)CCc2c[nH]c3ccccc23)cc1)NO [DACINOSTAT]

concentration [2]: 960 nM
concentration [3]: 1580 nM
SMILES: O=C(CCCCCCC(=O)Nc1ccccc1)NO [VORINOSTAT]

clearance [4]: 66 mL/min/kg
AUC [5]: 0.463 µM·h
bioavailability [6]: 4%
clearance [7]: 176 mL/min/kg
Vd [8]: 7 L/kg
remaining at 3 h [9]: 54%
AUC [10]: 1.307 µM·h
half-life [11]: 1 h
Cmax [12]: 204 nM
F [13]: 5%
Cmax [14]: 56 nM
AUC [15]: 0.336 µM·h
AUC [16]: 0.0653 µM·h
half-life [17]: 1.3 h
Vd [18]: 5.9 L/kg
SMILES: CC(C)N(CCc1c(C(C)(C)O)[nH]c2ccccc12)Cc1ccc(/C=C/C(=O)NO)cc1

pKa [1]: 4.75
SMILES: O=C(/C=C/c1ccc(CN(CCc2c[nH]c3ccccc23)CCC(F)(F)F)cc1)NO

solubility [19]: > 1000 µg/mL
AUC [5]: 5.1 µM·h
bioavailability [6]: 2%
clearance [7]: 46.4 mL/min/kg
AUC [20]: 2.56 µM·h
half-life [11]: 1.44 h
Cmax [12]: 61 nM
Cmax [14]: 202 nM
Vd [21]: 1.99 L/kg
half-life [22]: 0.915 h
AUC [16]: 0.362 µM·h
clearance [23]: 36.5 mL/min/kg
Vd [18]: 1.46 L/kg
SMILES: Cc1nn2ccccc2c1CCNCc1ccc(/C=C/C(=O)NO)cc1

pKa [1]: 7.9
SMILES: CCCN(CCc1c[nH]c2ccccc12)Cc1ccc(/C=C/C(=O)NO)cc1

AUC [5]: 2.44 µM·h
bioavailability [6]: 4%
clearance [7]: 95 mL/min/kg
half-life [11]: 3.3 h
Cmax [14]: 849 nM
AUC [16]: 0.474 µM·h
Vd [18]: 4.5 L/kg
SMILES: CC(C)(C)c1[nH]c2ncccc2c1CCNCc1ccc(/C=C/C(=O)NO)cc1

pKa [1]: 3.2
SMILES: O=C(/C=C/c1ccc(CN(CCc2c[nH]c3ccccc23)CC(F)(F)F)cc1)NO

pKa [1]: 4.65
SMILES: Cc1[nH]c2ccccc2c1CCN(Cc1ccc(/C=C/C(=O)NO)cc1)CC(F)F

pKa [1]: 5.8
SMILES: Cc1[nH]c2ccccc2c1CCN(CCC(F)F)Cc1ccc(/C=C/C(=O)NO)cc1
